Experiments:
Assay type in all cases: functional
Conditions in all cases: Human alphaherpesvirus 1, Vero
[1] = test system: Human alphaherpesvirus 1; experiment: Antiviral activity against HSV1 infected in african green monkey Vero cells assessed as inhibition of plaque formation at 5 ug/mL after 1 hr relative to control
Outline: (§1)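 Plaque reduction in Vero cells (DMEM, 10% FBS, pH 7.2–7.4). Virus–compound mixture inoculated onto monolayer for 1 h adsorption. Overlay of DMEM with 2% agarose, incubated at 37 °C until plaques formed. Fixed with 10% formalin for 2 h and stained with crystal violet. % inhibition = (untreated count − treated count)/untreated count × 100.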

[2] = test system: Human alphaherpesvirus 1; experiment: Antiviral activity against HSV1 infected in african green monkey Vero cells assessed as inhibition of plaque formation at 2 ug/mL after 1 hr relative to control; outline: as §1
[3] = test system: Human alphaherpesvirus 1; experiment: Antiviral activity against HSV1 infected in african green monkey Vero cells assessed as reduction of plaque formation at 30 ug/mL treated 1 hr after infection measured after 1 hr by replication assay relative to control
Outline: (§2)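 Replication format. Vero cells seeded at 10⁵ cells/ml and grown 2 days at 37 °C. Infected with HSV-1 at 10⁴ PFU/well for 1 h at 37 °C, then unadsorbed virus washed off three times with supplement-free medium. Plaques formed, fixed, stained and counted. % reduction calculated against infected control wells.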

[4] = test system: Human alphaherpesvirus 1; experiment: Antiviral activity against HSV1 infected in african green monkey Vero cells assessed as reduction of plaque formation at 40 ug/mL treated 1 hr after infection measured after 1 hr by replication assay relative to control; outline: as §2
[5] = test system: Human alphaherpesvirus 1; experiment: Antiviral activity against HSV1 infected in african green monkey Vero cells assessed as reduction of plaque formation at 40 ug/mL pretreated 2 hrs before infection measured after 1 hr by adsorption assay relative to control
Outline: (§3)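 Adsorption format. Vero cells seeded at 10⁵ cells/ml and grown 2 days at 37 °C. Compound in supplement-free medium coincubated with cells for 2 h at 4 °C, then washed three times. HSV-1 at 10⁴ PFU/well added to pretreated cells for 1 h. Agarose–DMEM overlay, 37 °C until plaques, formalin fix and crystal violet stain. % plaque reduction calculated against untreated infected cells.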

[6] = test system: Human alphaherpesvirus 1; experiment: Antiviral activity against HSV1 infected in african green monkey Vero cells assessed as reduction of plaque formation at 30 ug/mL pretreated 2 hrs before infection measured after 1 hr by adsorption assay relative to control; outline: as §3
[7] = test system: Human alphaherpesvirus 1; experiment: Antiviral activity against HSV1 infected in african green monkey Vero cells assessed as reduction of plaque formation at 30 ug/mL pretreated 1 hr before infection measured after 1 hr by virucidal assay relative to control
Outline: (§4)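 Virucidal format. 10⁷ PFU HSV-1 in serum-free DMEM mixed with compound for 1 h. Mixture serially diluted 10-fold three times, and each dilution applied to Vero monolayers (10⁵ cells/ml, grown 2 days) for 1 h. DMEM overlay added, incubated at 37 °C, fixed and stained. % plaque reduction calculated against virus not pretreated with compound.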

[8] = test system: Human alphaherpesvirus 1; experiment: Antiviral activity against HSV1 infected in african green monkey Vero cells assessed as reduction of plaque formation at 20 ug/mL treated 1 hr after infection measured after 1 hr by replication assay relative to control; outline: as §2
[9] = test system: Human alphaherpesvirus 1; experiment: Antiviral activity against HSV1 infected in african green monkey Vero cells assessed as reduction of plaque formation at 20 ug/mL pretreated 2 hrs before infection measured after 1 hr by adsorption assay relative to control; outline: as §3
[10] = test system: Human alphaherpesvirus 1; experiment: Antiviral activity against HSV1 infected in african green monkey Vero cells assessed as reduction of plaque formation at 20 ug/mL pretreated 1 hr before infection measured after 1 hr by virucidal assay relative to control; outline: as §4

## COc1ccc(C2C(=O)C(c3ccc4c(c3)CCCC4)N=C3SCC(=O)N32)cc1OC (stereo not given)
[1]
  inhibition at 5 µg/mL: 0%
[2]
  inhibition at 2 µg/mL: 0%

## COc1ccc(C2NC(SC(C(C)=O)C(C)=O)=NC(c3ccc4c(c3)CCCC4)C2=O)cc1OC (stereo not given)
[3]
  inhibition at 30 µg/mL: 0%
[4]
  inhibition at 40 µg/mL: 0%
[1]
  inhibition at 5 µg/mL: 95%
[5]
  inhibition at 40 µg/mL: 0%
[6]
  inhibition at 30 µg/mL: 0%
[2]
  inhibition at 2 µg/mL: 90%
[7]
  inhibition at 30 µg/mL: 28%

## COc1ccc(C2OC2C(=O)c2ccc3c(c2)CCCC3)cc1OC (stereo not given)
[1]
  inhibition at 5 µg/mL: 57%
[2]
  inhibition at 2 µg/mL: 24%

## Cc1ccc(C2C(O)C(c3ccc4c(c3)CCCC4)=NN2c2ccccc2)cc1 (stereo not given)
[1]
  inhibition at 5 µg/mL: 76%
[2]
  inhibition at 2 µg/mL: 76%

## COc1ccc(C2C(=O)C(c3ccc4c(c3)CCCC4)N=C3SC(C(C)=O)=C(C)N32)cc1OC (stereo not given)
[1]
  inhibition at 5 µg/mL: 14%
[2]
  inhibition at 2 µg/mL: 0%

## COc1ccc(C2C(=O)C(c3ccc4c(c3)CCCC4)N=C3SC(C)C(=O)N32)cc1OC (stereo not given)
[3]
  inhibition at 30 µg/mL: 80%
[8]
  inhibition at 20 µg/mL: 60%
[1]
  inhibition at 5 µg/mL: 100%
[6]
  inhibition at 30 µg/mL: 0%
[9]
  inhibition at 20 µg/mL: 0%
[2]
  inhibition at 2 µg/mL: 90%
[10]
  inhibition at 20 µg/mL: 92%
[7]
  inhibition at 30 µg/mL: 95%

## COc1ccc(C2C(=O)C(c3ccc4c(c3)CCCC4)N=c3s/c(=C/c4ccc(Cl)cc4)c(=O)n32)cc1OC (stereo not given)
[1]
  inhibition at 5 µg/mL: 0%
[2]
  inhibition at 2 µg/mL: 0%

## Cc1ccc(C2OC2C(=O)c2ccc3c(c2)CCCC3)cc1 (stereo not given)
[1]
  inhibition at 5 µg/mL: 0%
[2]
  inhibition at 2 µg/mL: 0%

## O=C(c1ccc2c(c1)CCCC2)C1OC1c1ccc(Br)cc1 (stereo not given)
[1]
  inhibition at 5 µg/mL: 18%
[2]
  inhibition at 2 µg/mL: 30%

## Cc1ccc(-c2cc(-c3ccc4c(c3)CCCC4)nn2-c2ccccc2)cc1
[1]
  inhibition at 5 µg/mL: 26%
[2]
  inhibition at 2 µg/mL: 3%

## Cc1ccc(C2NC(=S)NC(c3ccc4c(c3)CCCC4)C2=O)cc1 (stereo not given)
[1]
  inhibition at 5 µg/mL: 66%
[2]
  inhibition at 2 µg/mL: 0%

## COc1ccc(C2NC(=S)NC(c3ccc4c(c3)CCCC4)C2=O)cc1OC (stereo not given)
[1]
  inhibition at 5 µg/mL: 54%
[2]
  inhibition at 2 µg/mL: 27%

## O=C(c1ccc2c(c1)CCCC2)C1OC(c2ccc(Br)cc2)C(C(=O)c2ccc3c(c2)CCCC3)OC1c1ccc(Br)cc1 (stereo not given)
[1]
  inhibition at 5 µg/mL: 0%
[2]
  inhibition at 2 µg/mL: 0%

## COc1ccc(C2C(=O)C(c3ccc4c(c3)CCCC4)N=C3SCCC(=O)N32)cc1OC (stereo not given)
[1]
  inhibition at 5 µg/mL: 30%
[2]
  inhibition at 2 µg/mL: 3%

## COc1ccc(C2NC(=O)NC(c3ccc4c(c3)CCCC4)C2=O)cc1OC (stereo not given)
[1]
  inhibition at 5 µg/mL: 21%
[2]
  inhibition at 2 µg/mL: 33%

## Cc1ccc(C2NC(=N)NC(c3ccc4c(c3)CCCC4)C2=O)cc1 (stereo not given)
[1]
  inhibition at 5 µg/mL: 0%
[2]
  inhibition at 2 µg/mL: 4%

## CCOC(=O)SC1=NC(c2ccc3c(c2)CCCC3)C(=O)C(c2ccc(OC)c(OC)c2)N1 (stereo not given)
[1]
  inhibition at 5 µg/mL: 19%
[2]
  inhibition at 2 µg/mL: 61%

Reference: ChEMBL document CHEMBL1157040, “Anti-HSV-1 activity and mechanism of action of some new synthesized substituted pyrimidine, thiopyrimidine and thiazolopyrimidine derivatives” (2010)
